Activity calls are given as the source filed them.
Tests used:
[1] = target: T1, Tyrosyl-DNA phosphodiesterase 1 (Homo sapiens, UniProt Q9NUW8); experiment: Inhibition of recombinant TDP1 (unknown origin) at 111 uM using 5'-[32P]-labeled N14Y as substrate after 15 mins by PAGE analysis
How it was run: (§1)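 5'-32P-labeled N14Y (3'-phosphotyrosyl single-stranded oligo) at 1 nM with 10 pM recombinant TDP1, 15 min at room temperature. Three-fold dilutions up to 111 μM. Gels scanned and quantified by densitometry. Positive control: AM-8-3.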

[2] = target: T2, DNA topoisomerase 1 (Homo sapiens) (UniProt P11387); experiment: Inhibition of Top1 (unknown origin) assessed as decrease in relaxation of supercoiled pBR322 DNA at 25 uM
T2 sequence (whole entry): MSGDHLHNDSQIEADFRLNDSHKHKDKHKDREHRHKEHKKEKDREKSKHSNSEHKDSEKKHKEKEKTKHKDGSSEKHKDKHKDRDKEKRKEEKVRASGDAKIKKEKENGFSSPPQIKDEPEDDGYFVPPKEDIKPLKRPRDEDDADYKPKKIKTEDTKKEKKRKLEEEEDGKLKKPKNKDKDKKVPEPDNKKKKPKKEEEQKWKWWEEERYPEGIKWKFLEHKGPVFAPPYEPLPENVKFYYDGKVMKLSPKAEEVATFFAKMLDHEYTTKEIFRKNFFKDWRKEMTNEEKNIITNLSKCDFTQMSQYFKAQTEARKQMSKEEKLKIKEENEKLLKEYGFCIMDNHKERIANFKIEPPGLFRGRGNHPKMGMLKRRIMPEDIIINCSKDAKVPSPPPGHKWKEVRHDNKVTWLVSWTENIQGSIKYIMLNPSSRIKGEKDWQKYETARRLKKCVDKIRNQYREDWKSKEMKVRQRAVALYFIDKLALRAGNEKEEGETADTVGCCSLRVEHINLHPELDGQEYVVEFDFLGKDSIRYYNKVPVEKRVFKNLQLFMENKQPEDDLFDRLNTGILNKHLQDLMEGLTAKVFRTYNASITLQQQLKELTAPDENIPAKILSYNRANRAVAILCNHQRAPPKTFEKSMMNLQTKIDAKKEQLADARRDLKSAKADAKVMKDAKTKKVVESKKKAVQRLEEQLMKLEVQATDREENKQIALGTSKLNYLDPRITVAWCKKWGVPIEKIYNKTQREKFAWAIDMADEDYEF
How it was run: (§2)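 Supercoiled pBR322 plasmid incubated with TOP1 or TOP2 enzyme, with or without test compound at 25 μM. Relaxed and supercoiled forms separated on agarose gel. Positive controls: camptothecin for TOP1, etoposide for TOP2.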

Homo sapiens = species on record: Homo sapiens; experiment: Inhibition of Top2 (unknown origin) assessed as decrease in relaxation of supercoiled pBR322 DNA at 25 uM; how it was run: as §2
[3] = target: T3, Tyrosyl-DNA phosphodiesterase 2 (Homo sapiens, UniProt O95551); experiment: Inhibition of human TDP2 expressed in TDP2 deficient chicken DT40 whole cell extracts using TY19 DNA as substrate after 15 mins by PAGE analysis
T3 sequence (O95551 whole entry): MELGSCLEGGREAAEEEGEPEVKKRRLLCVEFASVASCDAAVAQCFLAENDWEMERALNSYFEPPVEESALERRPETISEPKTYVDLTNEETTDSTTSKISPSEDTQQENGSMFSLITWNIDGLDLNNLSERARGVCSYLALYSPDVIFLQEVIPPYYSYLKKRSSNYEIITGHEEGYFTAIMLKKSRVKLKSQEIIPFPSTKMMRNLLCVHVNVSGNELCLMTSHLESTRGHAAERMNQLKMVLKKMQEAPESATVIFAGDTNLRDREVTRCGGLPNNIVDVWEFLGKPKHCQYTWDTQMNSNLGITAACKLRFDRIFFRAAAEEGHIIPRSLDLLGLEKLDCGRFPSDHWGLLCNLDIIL
How it was run: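 Extract from 1×10^7 TDP2-knockout DT40 cells complemented with human TDP2, lysed 15 min on ice, spun at 12000 g for 10 min, stored at -80 °C. TY19 substrate at 1 nM with 5 μg/mL extract, ±inhibitor, 15 min at room temperature in LMP2 buffer. Gel densitometry. IC50 is mean ± SD of ≥3 independent experiments.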

[4] = target: T3, Tyrosyl-DNA phosphodiesterase 2; experiment: (§3) Inhibition of recombinant human TDP2 using TY18 (alpha-[32P]-cordycepin-3'-labeled) as substrate after 15 mins by PAGE analysis
How it was run: (§4)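 32P-cordycepin-3'-labeled TY18 substrate at 1 nM with 25 pM recombinant human TDP2, 15 min at room temperature. Buffer: 50 mM Tris-HCl pH 7.5, 80 mM KCl, 5 mM MgCl2, 0.1 mM EDTA, 1 mM DTT, 40 μg/mL BSA, 0.01% Tween 20. Six or eight three-fold dilutions up to 111 μM. Gel densitometry; IC50 is mean ± SD of ≥3 independent experiments. Positive control: SV-163.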

[5] = target: DNA topoisomerase 2-alpha (Homo sapiens) (UniProt P11388); experiment: Poisoning activity at Top2alpha in human CCRF-CEM cells assessed as TOP2-DNA covalent cleavage complex up to 100 uM after 2 hrs by Western blot analysis based ICE assay; format: cell-based
How it was run: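 ICE assay: 60×10^5 CCRF-CEM cells exposed to compound for 2 h, then lysed in 1% Sarkosyl to detect TOP2–DNA covalent cleavage complexes. Etoposide at 10 and 50 μM served as positive control, with one lane co-treated with 10 μM etoposide.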

[6] = target: T4, Tyrosyl-DNA phosphodiesterase 2 (Homo sapiens) (UniProt O95551); experiment: Inhibition of recombinant human TDP2 at 111 uM using alpha-[32P]-cordycepin-3'-labeled TY18 as substrate after 15 mins by PAGE analysis; how it was run: as §4
T4 sequence (whole entry): T3 sequence (O95551 whole entry)

[7] = target: T4, Tyrosyl-DNA phosphodiesterase 2 (Homo sapiens); experiment: as §3; how it was run: as §4
[8] = target: DNA topoisomerase 2-alpha (Homo sapiens) (UniProt P11388); experiment: Poisoning activity at Top2alpha in human CCRF-CEM cells assessed as TOP2-DNA covalent cleavage complex up to 50 uM after 2 hrs by Western blot analysis based ICE assay; format: cell-based
How it was run: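 60×10^5 CCRF-CEM cells treated 2 h with compound at 10 or 50 μM, alone or combined with 10 μM etoposide, then lysed in 1% Sarkosyl. TOP2-DNA covalent complexes detected by ICE assay. Etoposide at 10 and 50 μM served as positive control.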

[9] = target: T1, Tyrosyl-DNA phosphodiesterase 1; experiment: Inhibition of recombinant TDP1 (unknown origin) using 5'-[32P]-labeled N14Y as substrate after 15 mins by PAGE analysis; how it was run: as §1

T1 sequence (Q9NUW8 whole entry): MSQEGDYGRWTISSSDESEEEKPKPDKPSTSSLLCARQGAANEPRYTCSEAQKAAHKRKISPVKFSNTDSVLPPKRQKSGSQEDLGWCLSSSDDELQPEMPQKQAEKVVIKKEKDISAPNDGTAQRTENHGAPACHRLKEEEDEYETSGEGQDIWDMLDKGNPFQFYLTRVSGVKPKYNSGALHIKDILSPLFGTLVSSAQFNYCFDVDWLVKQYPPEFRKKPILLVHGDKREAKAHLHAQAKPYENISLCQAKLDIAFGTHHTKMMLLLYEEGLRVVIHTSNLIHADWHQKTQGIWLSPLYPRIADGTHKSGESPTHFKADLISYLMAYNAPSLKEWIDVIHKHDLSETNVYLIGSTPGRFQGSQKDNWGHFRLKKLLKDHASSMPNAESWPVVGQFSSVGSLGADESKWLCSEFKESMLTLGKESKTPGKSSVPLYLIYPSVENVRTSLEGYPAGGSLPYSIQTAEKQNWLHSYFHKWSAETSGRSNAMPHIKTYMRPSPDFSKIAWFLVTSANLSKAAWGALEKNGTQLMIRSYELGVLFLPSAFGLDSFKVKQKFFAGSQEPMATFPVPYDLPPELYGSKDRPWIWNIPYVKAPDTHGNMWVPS
DNA topoisomerase 2-alpha (Homo sapiens), sequence (P11388 whole entry): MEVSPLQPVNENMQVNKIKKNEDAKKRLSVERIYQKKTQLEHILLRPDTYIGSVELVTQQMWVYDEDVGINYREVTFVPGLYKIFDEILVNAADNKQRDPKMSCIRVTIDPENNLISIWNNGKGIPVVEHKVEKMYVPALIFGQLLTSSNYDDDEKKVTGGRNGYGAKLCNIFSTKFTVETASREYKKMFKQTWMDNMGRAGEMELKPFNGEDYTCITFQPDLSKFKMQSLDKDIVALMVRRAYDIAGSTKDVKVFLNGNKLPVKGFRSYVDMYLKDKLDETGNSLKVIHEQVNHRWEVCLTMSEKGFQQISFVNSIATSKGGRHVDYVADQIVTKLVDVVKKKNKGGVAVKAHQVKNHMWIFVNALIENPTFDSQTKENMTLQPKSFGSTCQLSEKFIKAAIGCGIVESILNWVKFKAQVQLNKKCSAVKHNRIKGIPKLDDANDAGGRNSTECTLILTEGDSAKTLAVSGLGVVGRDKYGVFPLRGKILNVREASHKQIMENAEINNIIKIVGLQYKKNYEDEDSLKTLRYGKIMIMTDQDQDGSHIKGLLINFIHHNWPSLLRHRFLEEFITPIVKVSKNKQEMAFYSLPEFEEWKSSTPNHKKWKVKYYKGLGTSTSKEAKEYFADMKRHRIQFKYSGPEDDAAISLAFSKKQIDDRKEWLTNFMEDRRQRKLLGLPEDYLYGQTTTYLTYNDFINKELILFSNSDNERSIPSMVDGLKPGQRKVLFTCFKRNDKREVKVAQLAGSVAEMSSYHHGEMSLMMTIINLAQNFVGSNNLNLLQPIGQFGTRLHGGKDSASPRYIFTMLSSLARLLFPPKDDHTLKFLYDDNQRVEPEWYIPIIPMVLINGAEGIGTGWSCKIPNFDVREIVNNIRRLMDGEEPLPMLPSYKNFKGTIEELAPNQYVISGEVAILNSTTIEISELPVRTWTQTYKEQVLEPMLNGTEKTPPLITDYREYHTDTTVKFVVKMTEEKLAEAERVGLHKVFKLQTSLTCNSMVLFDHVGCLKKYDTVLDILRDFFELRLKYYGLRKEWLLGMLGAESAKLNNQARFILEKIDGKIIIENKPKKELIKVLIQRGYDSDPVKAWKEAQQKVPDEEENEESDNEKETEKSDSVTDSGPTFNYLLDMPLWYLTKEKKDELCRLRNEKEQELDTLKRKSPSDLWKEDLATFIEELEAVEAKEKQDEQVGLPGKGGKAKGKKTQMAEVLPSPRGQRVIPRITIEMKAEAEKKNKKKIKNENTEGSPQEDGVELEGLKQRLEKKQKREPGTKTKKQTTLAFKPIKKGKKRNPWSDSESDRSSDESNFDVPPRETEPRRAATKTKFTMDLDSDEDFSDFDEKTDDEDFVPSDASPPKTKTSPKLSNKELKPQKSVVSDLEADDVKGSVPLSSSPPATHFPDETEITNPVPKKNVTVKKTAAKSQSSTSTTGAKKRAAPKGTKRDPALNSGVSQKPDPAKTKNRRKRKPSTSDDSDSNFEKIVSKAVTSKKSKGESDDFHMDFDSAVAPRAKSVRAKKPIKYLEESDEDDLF

inhibition [1]	inhibition [2]	inhibition (Homo sapiens)	IC50 [3] [µM]	IC50 [4] [µM]	inhibition [6] [%]	inhibition [7]	IC50 [9] [µM]	SMILES	Activity [5]	Activity [8]
inactive	inactive	inactive	3.1	3.3	100	Dose-dependent effect	–	CCOC(=O)c1noc2c1C(=O)c1ncccc1C2=O	–	–
inactive	inactive	inactive	2.1	1.9	100	Dose-dependent effect	–	CCOC(=O)c1noc2c1C(=O)c1cccnc1C2=O	–	inactive
–	–	–	–	–	100	Dose-dependent effect	–	N#Cc1ccc2cc3c(=O)[nH]c(=O)nc-3n(-c3cccc(-c4nnn[nH]4)c3)c2c1	–	–
inactive	–	–	8.8	29	100	Dose-dependent effect	–	Cc1oc2c(c1C(=O)Oc1cccc(O)c1)C(=O)c1ncccc1C2=O	–	–
–	–	–	24	22	–	–	38	COC(=O)c1sccc1OC(=O)c1c(C)oc2c1C(=O)c1ncccc1C2=O	–	–
inactive	–	–	9.8	20	100	Dose-dependent effect	–	Cc1oc2c(c1C(=O)OCCO)C(=O)c1ncccc1C2=O	–	–
inactive	–	–	10	18	100	Dose-dependent effect	–	Cc1oc2c(c1C(=O)Oc1ccccc1)C(=O)c1ncccc1C2=O	–	–
–	–	–	–	28	–	–	48	Cc1oc2c(c1C(=O)Oc1ccc([N+](=O)[O-])cc1)C(=O)c1ncccc1C2=O	–	–
inactive	–	–	6.6	7.6	100	Dose-dependent effect	–	Cc1oc2c(c1C(=O)Oc1ccccc1O)C(=O)c1ncccc1C2=O	–	–
inactive	–	–	24	28	–	–	–	Cc1oc2c(c1C(=O)OCC(F)(F)F)C(=O)c1ncccc1C2=O	–	–

SMILES	inhibition [1]	inhibition [2]	inhibition (Homo sapiens)	IC50 [3] [µM]	IC50 [4] [µM]	inhibition [6] [%]	inhibition [7]	IC50 [9] [µM]	Activity [5]	Activity [8]
CCOC(=O)c1c(C)oc2c1C(=O)c1ncccc1C2=O	inactive	inactive	inactive	22	11	–	–	–	inactive	–
Cc1oc2c(c1C(=O)OCCCO)C(=O)c1ncccc1C2=O	inactive	–	–	11	17	100	Dose-dependent effect	–	–	–
Cc1oc2c(c1C(=O)OC[C@@H](O)CO)C(=O)c1ncccc1C2=O	inactive	–	–	14	12	100	Dose-dependent effect	–	–	–
C#CCCOC(=O)c1c(C)oc2c1C(=O)c1ncccc1C2=O	inactive	–	–	15	22	–	–	–	–	–

— ChEMBL document CHEMBL4152221, “Synthesis and structure-activity relationship of furoquinolinediones as inhibitors of Tyrosyl-DNA phosphodiesterase 2 (TDP2)” (Eur J Med Chem, 2018)
